# Compounds with a hit are over-represented: about 2.2% of the library has one in this group of screens.
# HNF4A DNA FP – change in binding of human HNF4A to DNA, primary screen, biochemical, fluorescence polarization, FITC-DNA; activity change, % at 10 µM; hit rate 0.3% among 360,000; 1 h; in the data active means activity change above about 30%, passing the limit was not always enough
# Target sequence (P41235 whole entry, looked up): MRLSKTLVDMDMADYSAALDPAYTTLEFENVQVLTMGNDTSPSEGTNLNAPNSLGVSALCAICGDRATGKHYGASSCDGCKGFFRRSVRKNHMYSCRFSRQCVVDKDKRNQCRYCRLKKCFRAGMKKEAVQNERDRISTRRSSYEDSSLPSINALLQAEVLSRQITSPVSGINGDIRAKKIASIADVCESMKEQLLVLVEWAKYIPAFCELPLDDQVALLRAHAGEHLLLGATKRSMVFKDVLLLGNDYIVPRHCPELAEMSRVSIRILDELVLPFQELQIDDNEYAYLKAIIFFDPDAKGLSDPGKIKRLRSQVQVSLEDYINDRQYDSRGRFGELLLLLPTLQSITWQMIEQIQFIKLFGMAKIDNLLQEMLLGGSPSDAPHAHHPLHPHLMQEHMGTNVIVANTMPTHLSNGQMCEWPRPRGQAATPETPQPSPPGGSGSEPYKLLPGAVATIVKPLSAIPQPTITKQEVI
# Myeloid diff 2 – induction of myeloid progenitor differentiation, primary screen, cell-based, flow cytometry, MLPCN library | ER-HoxA9 myeloid progenitors, lysozyme-GFP differentiation | hit rate 1% among 360,000 | calls only at 10 µM;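 active means normalized GFP-positive differentiation at or above the plate's own cutoff, the solvent-only control mean plus 3 SD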;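 further: cells exposed to compound for four days before flow analysis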
# Exocytosis inh – LAMP-1 surface exposure blockers, TALL-104 cells – cell-based, flow cytometry, MLPCN library, primary screen. TALL-104 LAMP-1 surface exposure; cells stimulated with thapsigargin and PMA. inhibition, % at 10 µM. hit rate 0.66% among 360,000;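 active means inhibition above about 55%, limit read from the data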
# CSN inh – inhibitors of CSN-mediated cullin deneddylation, primary screen, biochemical, fluorescence polarization, uHTS; inhibition, % at 12.5 µM; hit rate 0.38% among 360,000; Purified CSN, SCF-Nedd8-OG deneddylation; COP9 signalosome complex subunit 5 (Homo sapiens), Q92905; AID 651999, 2013;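 active means pattern-corrected inhibition above about 35%, with an unprinted fluorescence ratio check between 0.5 and 1.5, limit read from the data, passing the limit was not always enough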;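 further: 0% = enzyme with substrate and 100% = substrate without enzyme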
#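 Assay system: HEK293T-derived human Csn5 enzyme; quantity: 0.24 nM enzyme; medium: Tris/NaCl/DTT buffer, pH 7.5; also added: substrate SCFSkp2-Nedd8OG, 10 nM; doses: 12.5 µM compound; schedule: 90 min reaction at room temperature; signal: FP; read-out: % inhibition of substrate cleavage by Csn5; benchmarks: substrate-only high control, full reaction low control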
# Exocytosis CP01 – inhibitors of lytic granule exocytosis, confirmation, TALL-104 cells, flow cytometry, Cherry Pick01. shares compounds with Exocytosis inh. LAMP-1 externalization; stimulated with PMA plus thapsigargin. inhibition, % at 10 µM. hit rate 11% among 1,500. AID 651954, 2012; in the data active means inhibition above about 60%;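 further: 0% = stimulated vehicle wells and 100% = unstimulated wells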
# * = called active by the depositor; i = inactive; ? = inconclusive; nt = no result shown.
SMILES,HNF4A DNA FP,Myeloid diff 2,Exocytosis inh,CSN inh,Exocytosis CP01
O=C(NCC1CC1(Cl)Cl)Nc1ccc(Cl)c(Cl)c1 (centres undefined),3,i,90*,5,-12
Cc1ccc(F)c(Cn2cnc3c(cnn3C(C)(C)C)c2=O)c1Cl,-1,i,3,1,nt
C[C@@H]1CN([C@@H](C)CO)C(=O)CCCn2nncc2CO[C@H]1CN(C)S(=O)(=O)c1ccc(C#N)cc1,-2,i,-5,-4,nt
Cc1c(NC(=O)c2cc(-c3cccc(Cl)c3)on2)c(=O)n(-c2ccccc2)n1C,0,i,-8,0,nt
CCO[C@H]1OC(C(=O)NC2CC2)=C[C@@H](c2c[nH]c3ccccc23)[C@@H]1CCCO,-1,i,56*,-4,-13
C[C@H](CO)N1C[C@H](C)[C@@H](CN(C)C(=O)NC2CCCCC2)Oc2c(NC(=O)c3ccncc3)cccc2C1=O,2,i,18,2,nt
O=C(NNC(=O)c1ccccc1Br)c1cnccn1,-1,i,0,-4,nt
CCCCc1c(-c2ccc(OC)cc2)ncn1CCc1ccccc1OC,0,i,82*,1,27
CN(C)CCCN(C(=O)CCc1ccccc1)c1nc2ccc(Cl)cc2s1,-1,i,72*,0,51
O=C(COc1ccc(Cl)cc1)NCc1n[nH]c(=O)c2ccccc12,-2,i,-5,2,nt
Cc1cc(C(=O)N(C)CC(=O)Nc2ccccc2C(F)(F)F)c(C)o1,2,i,62*,-3,-14
CN(C)S(=O)(=O)N1CCN(C(=O)c2ccc3c(c2)OCO3)CC1,-3,i,2,-3,nt
CCOC(=O)c1c(C)[nH]c(C)c1S(=O)(=O)NCc1cc(C)ccc1C,4,i,-1,1,nt
CCOC(=O)N1CCN(C(=O)CSc2ccc3nnc(-c4cccnc4)n3n2)CC1,-1,i,87*,0,-13
CCN(C(=O)c1cccs1)C1CCS(=O)(=O)C1 (centres undefined),3,i,-6,-6,nt
COc1ccccc1NS(=O)(=O)c1cc(C(=O)N2CCCC2)ccc1F,1,i,-6,-3,nt
COc1cc(NC(=O)c2c(-c3ccccc3Cl)noc2C)c2ncccc2c1,3,i,82*,7,-7
Cc1cc(C(=O)N/N=C/c2cc(Br)c(Br)o2)n[nH]1,-13,i,-10,16,nt
COc1ccc(N(Cc2cc3cccc(C)c3[nH]c2=O)S(=O)(=O)c2ccc(Cl)cc2)cc1,-2,?,0,0,nt
COc1ccc(N(Cc2cc3ccccc3[nH]c2=O)C(=O)C2CCCO2)cc1 (centres undefined),-2,i,-2,-2,nt
COc1ccc(-c2cc(NC(C)=O)c3ncc(-c4ccccc4)n3c2)c(OC)c1,2,i,94*,11,96*
CCCNC(=O)Cn1sc2nc(C)cc(C)c2c1=O,6,i,58*,-1,103*
COc1ccc(C(=O)N/C(=C\c2cn(S(=O)(=O)N(C)C)c3ccccc23)C(=O)N2CCN(C)CC2)cc1,-1,i,-2,-1,nt
Cc1ccc(C)c(CN2CCC(CNC(=O)Nc3ccc(F)c(Cl)c3)CC2)c1,0,i,58*,4,0
CCOC(=O)c1c(NC(=O)COc2ccccc2OCC)sc2c1CC(C)(C)NC2(C)C,3,nt,68*,5,100*
SMILES,HNF4A DNA FP,Myeloid diff 2,Exocytosis inh,CSN inh,Exocytosis CP01
Cc1cc(N2CCN(c3ncccn3)CC2)nc2c(C)cccc12,-1,i,72*,-1,-14
CC(C)(C)[C@@H]1COC(=O)[C@H](Cc2ccc(F)cc2)CC/C=C\C[C@@H](CC(=O)N(CCO)Cc2ccccc2)C(=O)N1,4,i,-8,-2,nt
CC(=O)N1c2ccccc2S(=O)(=O)c2c1ccc1ccccc21,4,i,79*,4,-13
CN(CC(=O)Nc1ccc(Cl)c(Cl)c1)C(=O)C1CCCC1,2,i,1,-2,nt
COc1ccc(OC)c(C(=O)c2coc3ccc(OCC(=O)O)cc23)c1,4,i,-1,-3,nt
COC(=O)c1ccccc1S(=O)(=O)N1CCC(C(=O)OCC(=O)NCC(F)(F)F)CC1,0,i,96*,-4,-6
COc1ccc(CC(=O)Nc2cccc(C(C)=O)c2)cc1S(=O)(=O)N1CCOCC1,0,i,100*,-4,-2

# High-throughput results: PubChem BioAssay, several laboratories
